Experimental data from ChEMBL document CHEMBL1134841, “Antimalarial alkoxylated and hydroxylated chalcones [corrected]: structure-activity relationship analysis” (J Med Chem, 2001).

Assays:
Plasmodium falciparum = test: Inhibition of [3H]hypoxanthine incorporation in Plasmodium falciparum K1; format: functional, organism-based
Procedure, shortened: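 K1 (chloroquine-resistant) parasites cultured in RPMI-1640 with 5% sodium bicarbonate and 10% type O human serum. DMSO stocks were serially diluted 10-fold in medium, covering a 10^6-fold range. Infected erythrocytes at 1–2% parasitemia and 1.5% hematocrit were incubated at 37 °C in a candle jar for 24 h. [3H]hypoxanthine was then added for a further 24 h, cells harvested and scintillation counted. IC50 from nonlinear logistic fit versus untreated control.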

Mus musculus [1] = test: Ratio of average life span of compound-treated mice (100 mg/kg, ip, 3 days) to that of mice receiving DMSO (T/C-untreated); format: functional
Procedure, shortened: (§1)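 Swiss albino mice (male, 4 weeks, ~25 g) inoculated ip with 10^7 P. berghei ANKA parasitized erythrocytes (day 0). Test compound 100 mg/kg/day ip in DMSO, days 1–3, three mice per compound. Control infected groups: DMSO or 4'-butoxy-2,4-dimethoxychalcone (100 mg/kg in DMSO, ip, days 1–3), or chloroquine (52 mg/kg ip in 0.5% Tween buffer pH 7.4, day 1). Survival followed; ratio of mean life spans.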

[2] = Ratio of average life span of compound-treated mice (100 mg/kg, ip, 3 days) to that of mice treated with chloroquine (T/C-CQ); format: functional; procedure, shortened: as §1
Mus musculus [3] = test: Ratio of average life span of compound-treated mice (100 mg/kg, ip, 3 days) to that of mice treated with 4''-butoxy-2,4-dimethoxychalcone (comp.41); format: functional; procedure, shortened: as §1

IC50 (Plasmodium falciparum; Plasmodium falciparum, 48 h) [µM]	SMILES	other results
51	O=C(/C=C/c1ccnc2ccccc12)c1ccc(O)cc1	–
27	COc1ccc(C(=O)/C=C/c2ccnc3ccccc23)c(OC)c1	–
128	COc1ccc(/C=C/C(=O)c2ccc(OC)cc2OC)cc1 [METOCHALCONE]	–
21.7	COc1ccc(/C=C/C(=O)c2ccc(OC)cc2)cc1 [4,4'-DIMETHOXYCHALCONE]	–
20.4	O=C(/C=C/c1ccc([N+](=O)[O-])cc1)c1ccc(O)cc1	–
41.5	COc1ccc(C(=O)/C=C/c2ccccc2Cl)c(OC)c1OC	–
14.5	COc1ccc(C(=O)/C=C/c2ccc(Cl)cc2)c(OC)c1OC	–
16.5	CCc1ccc(/C=C/C(=O)c2ccc(OC)c(OC)c2OC)cc1	–
28.1	CCOc1ccc(C(=O)/C=C/c2ccc(F)cc2F)cc1	–
33.1	O=C(/C=C/c1cccc(Cl)c1)c1ccc(O)cc1	–
298	COc1ccc(C(=O)/C=C/c2ccc(Cl)c(Cl)c2)c(OC)c1	–
18.5	COc1ccc(C(=O)/C=C/c2ccc(F)cc2F)c(OC)c1OC	–
25.4	Cc1ccc(/C=C/C(=O)c2ccc(O)cc2)cc1	–
25.6	COc1ccc(C(=O)/C=C/c2ccc(C)cc2)c(OC)c1OC	–
320	COc1ccc(C(=O)/C=C/c2cccc3ccccc23)c(OC)c1	–
542	COc1ccc(C(=O)/C=C/c2ccc(Br)cc2)c(OC)c1	–
–	CCN(CC)CCCC(C)Nc1ccnc2cc(Cl)ccc12 (configuration not stated) [CHLOROQUINE]	T/C untreated (Mus musculus [1]): 1.81; T/C 41 (Mus musculus [3]): 1.71
24.1	CCOc1ccc(C(=O)/C=C/c2ccc(F)cc2)cc1	–
540	CCOc1ccc(C(=O)/C=C/c2ccc(C#N)cc2)cc1	–
39	CCOc1ccc(C(=O)/C=C/c2ccc([N+](=O)[O-])cc2)cc1	–
70	COc1ccc(C(=O)/C=C/c2ccc(C)cc2)cc1	–
22.5	COc1ccc(C(=O)/C=C/c2ccc([N+](=O)[O-])cc2)c(OC)c1OC	–

IC50 (Plasmodium falciparum; Plasmodium falciparum, 48 h) [µM]	SMILES	other results
24.5	O=C(/C=C/c1ccc(Cl)cc1Cl)c1ccc(O)cc1	–
39.9	O=C(/C=C/c1cccc2ccccc12)c1ccc(O)cc1	–
21.7	O=C(/C=C/c1ccc(F)cc1)c1ccc(O)cc1	–
600	COc1ccc(C(=O)/C=C/c2ccc(F)cc2Cl)c(OC)c1	–
33	CCOc1ccc(C(=O)/C=C/c2ccc(OC)cc2)cc1	–
96	CCOc1ccc(C(=O)/C=C/c2ccc(Cl)cc2Cl)cc1	–
24.9	CCOc1ccc(C(=O)/C=C/c2cnc3ccccc3c2)cc1	–
–	COc1ccc(C(=O)/C=C/c2ccc([N+](=O)[O-])cc2)c(OC)c1 (stereo in doubt; 115)	IC50 (Plasmodium falciparum): 100 µM
20.9	CCCCc1ccc(/C=C/C(=O)c2ccc(O)cc2)cc1	–
25	COc1ccc(/C=C/C(=O)c2ccc(OC)c(OC)c2OC)cc1	–
43	COc1ccc(C(=O)/C=C/c2ccnc3ccccc23)cc1	–
26.5	O=C(/C=C/c1ccc(C(F)(F)F)cc1)c1ccc(O)cc1O	–
342	COc1ccc(C(=O)/C=C/c2ccc(Cl)cc2)c(OC)c1	–
16	COc1ccc(C(=O)/C=C/c2ccc(Cl)cc2Cl)cc1	–
18	COc1ccc(C(=O)/C=C/c2ccc(N(C)C)cc2)c(OC)c1OC	–
122	O=C(/C=C/c1ccncc1)c1ccc(O)cc1O	–
24	CCOc1ccc(C(=O)/C=C/c2ccc(C(F)(F)F)cc2)cc1	–
30	CCOc1ccc(C(=O)/C=C/c2ccc(N(C)C)cc2)cc1	–
–	COc1ccc(C(=O)/C=C/c2ccc([N+](=O)[O-])cc2)c(OC)c1 (stereo in doubt; 109)	IC50 (Plasmodium falciparum): 415 µM
93.8	COc1ccc(C(=O)/C=C/c2ccc(C)cc2)c(OC)c1	–
60	COc1ccc(C(=O)/C=C/c2ccnc3ccccc23)c(OC)c1OC	–
30	CCOc1ccc(C(=O)/C=C/c2ccc(OC)cc2OC)cc1	–

IC50 (Plasmodium falciparum; Plasmodium falciparum, 48 h) [µM]	SMILES	other results
100	CCOc1ccc(C(=O)/C=C/c2ccnc3ccccc23)cc1	–
38	O=C(/C=C/c1ccc(Cl)cc1)c1ccc(O)cc1	–
41	O=C(/C=C/c1cnc2ccccc2c1)c1ccc(O)cc1	–
61.7	O=C(/C=C/c1ccccc1Cl)c1ccc(O)cc1	–
30.4	O=C(/C=C/c1ccc(C(F)(F)F)cc1)c1ccc(O)cc1	–
27.5	O=C(/C=C/c1ccc2ccccc2c1)c1ccc(O)cc1	–
32.2	COc1ccc(/C=C/C(=O)c2ccc(O)cc2)cc1	–
25.8	Cc1cccc(/C=C/C(=O)c2ccc(O)cc2)c1	–
38	CCOc1ccc(C(=O)/C=C/c2ccc(C)cc2)cc1	–
92.8	O=C(/C=C/c1ccnc2ccccc12)c1ccc(O)cc1O	–
26.2	COc1ccc(C(=O)/C=C/c2ccc(-c3ccccc3)cc2)c(OC)c1OC	–
56.4	COc1ccc(/C=C/C(=O)c2ccc(O)cc2O)c(OC)c1	–
19	COc1ccc(C(=O)/C=C/c2ccc(C(F)(F)F)cc2)cc1	–
26.8	COc1ccc(C(=O)/C=C/c2ccc(F)cc2F)cc1	–
16.5	COc1ccc(/C=C/C(=O)c2ccc(OC)c(OC)c2OC)c(OC)c1	–
18.8	COc1ccc(C(=O)/C=C/c2ccc(Cl)cc2Cl)c(OC)c1	–
24.8	O=C(/C=C/c1cccc2ccccc12)c1ccc(O)cc1O	–
24.4	COc1ccc(C(=O)/C=C/c2cccc(Cl)c2)c(OC)c1OC	–
–	COc1ccc(C(=O)/C=C/c2ccc(N(C)C)cc2)c(OC)c1 (stereo in doubt; 103)	IC50 (Plasmodium falciparum): 55.3 µM
322	COc1ccc(C(=O)/C=C/c2ccc(F)cc2)c(OC)c1	–

SMILES	IC50 (Plasmodium falciparum; Plasmodium falciparum, 48 h) [µM]	other results
COc1ccc(C(=O)/C=C/c2ccccc2)c(OC)c1	55.5	–
COc1ccc(C(=O)/C=C/c2ccc(Cl)c(Cl)c2)c(OC)c1OC	14.5	T/C untreated (Mus musculus [1]): 1.47; T/C-CQ [2]: 0.8; T/C 41 (Mus musculus [3]): 1.53
COc1ccc(C(=O)/C=C/c2ccccc2)c(OC)c1OC	15.8	–
COc1ccc(C(=O)/C=C/c2ccc(C(F)(F)F)cc2)c(OC)c1	5.9	T/C untreated (Mus musculus [1]): 1.67; T/C-CQ [2]: 0.84; T/C 41 (Mus musculus [3]): 1.67
COc1ccc(C(=O)/C=C/c2ccc(O)cc2)cc1	7	T/C untreated (Mus musculus [1]): 1.41; T/C-CQ [2]: 0.7; T/C 41 (Mus musculus [3]): 1.47
COc1ccc(C(=O)/C=C/c2cnc3ccccc3c2)cc1	4.8	T/C untreated (Mus musculus [1]): 0.98; T/C-CQ [2]: 0.49; T/C 41 (Mus musculus [3]): 1.03
O=C(/C=C/c1ccc(Cl)cc1Cl)c1ccc(O)cc1O	68.5	T/C untreated (Mus musculus [1]): 1.32; T/C-CQ [2]: 0.94; T/C 41 (Mus musculus [3]): 1.36
O=C(/C=C/c1ccc(Cl)c(Cl)c1)c1ccc(O)cc1	18.4	T/C untreated (Mus musculus [1]): 1.28; T/C-CQ [2]: 0.71; T/C 41 (Mus musculus [3]): 0.81
COc1ccc(C(=O)/C=C/c2ccc(F)cc2F)c(OC)c1	6.2	T/C untreated (Mus musculus [1]): 1.04; T/C-CQ [2]: 0.52; T/C 41 (Mus musculus [3]): 1.04
O=C(/C=C/c1ccccn1)c1ccc(O)cc1O	19.7	T/C untreated (Mus musculus [1]): 1.47; T/C-CQ [2]: 0.81; T/C 41 (Mus musculus [3]): 0.93
COc1ccc(C(=O)/C=C/c2ccc(F)cc2)cc1	14.4	T/C untreated (Mus musculus [1]): 2.2; T/C-CQ [2]: 1.22; T/C 41 (Mus musculus [3]): 1.83
O=C(/C=C/c1ccc(F)cc1F)c1ccc(O)cc1O	16	T/C untreated (Mus musculus [1]): 1.73; T/C-CQ [2]: 1.23; T/C 41 (Mus musculus [3]): 1.78
O=C(/C=C/c1cnc2ccccc2c1)c1ccc(O)cc1O	16.1	T/C untreated (Mus musculus [1]): 1.08; T/C-CQ [2]: 0.77; T/C 41 (Mus musculus [3]): 1.11
COc1ccc(C(=O)/C=C/c2cnc3ccccc3c2)c(OC)c1OC	2	T/C untreated (Mus musculus [1]): 1.91; T/C-CQ [2]: 0.96; T/C 41 (Mus musculus [3]): 1.91
O=C(/C=C/c1ccc2ccccc2c1)c1ccc(O)cc1O	20	T/C untreated (Mus musculus [1]): 1.91; T/C-CQ [2]: 1.05; T/C 41 (Mus musculus [3]): 1.2
O=C(/C=C/c1ccccc1)c1ccc(O)cc1 [4'-HYDROXYCHALCONE]	29.6	–
O=C(/C=C/c1ccc(Cl)cc1)c1ccc(O)cc1O	12.3	T/C untreated (Mus musculus [1]): 1.41; T/C-CQ [2]: 0.71; T/C 41 (Mus musculus [3]): 1.48
COc1ccc(C(=O)/C=C/c2ccc(Cl)cc2Cl)c(OC)c1OC	5.4	T/C untreated (Mus musculus [1]): 0.94; T/C-CQ [2]: 0.48; T/C 41 (Mus musculus [3]): 0.94
COc1ccc(/C=C/C(=O)c2ccc(OC)cc2OC)c(OC)c1	2.1	T/C untreated (Mus musculus [1]): 0.98; T/C-CQ [2]: 0.5; T/C 41 (Mus musculus [3]): 0.98
COc1ccc(C(=O)/C=C/c2cnc3ccccc3c2)c(OC)c1	2.2	T/C untreated (Mus musculus [1]): 1.29; T/C-CQ [2]: 0.65; T/C 41 (Mus musculus [3]): 1.29
CN(C)c1ccc(/C=C/C(=O)c2ccc(O)cc2)cc1	17.7	T/C untreated (Mus musculus [1]): 0.94; T/C-CQ [2]: 0.47; T/C 41 (Mus musculus [3]): 0.99
COc1ccc(C(=O)/C=C/c2ccc(F)cc2)c(OC)c1OC	9.5	T/C untreated (Mus musculus [1]): 1.37; T/C-CQ [2]: 0.69; T/C 41 (Mus musculus [3]): 1.37
COc1ccc(C(=O)/C=C/c2ccc(OC)cc2OC)cc1	6.4	T/C untreated (Mus musculus [1]): 0.92; T/C-CQ [2]: 0.46; T/C 41 (Mus musculus [3]): 0.97
CCOc1ccc(C(=O)/C=C/c2ccccc2)cc1	43	–
CCCCOc1ccc(C(=O)/C=C/c2ccc(OC)cc2OC)cc1	108	T/C untreated (Mus musculus [1]): 1.08; T/C-CQ [2]: 0.57
